Assay results as given in ChEMBL document CHEMBL4513216, “Probing the Open Global Health Chemical Diversity Library for Multistage-Active Starting Points for Next-Generation Antimalarials” (ACS Infect Dis, 2020).

Assay: Toxicity liver stage against HepG2, at 10uM
Assay type: cell-based
Set-up: test concentration 10 uM, cell line HepG2-A16-CD81EGFP
Details: human, HepG2-A16-CD81EGFP cells; read-out: INHIBITION
How it was run: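 Uninfected HepG2-A16-CD81EGFP cells, 3 × 10^3 per well, 1536-well, plated on prespotted compound at 10 μM final, parasite-free screening media added to match infected plates; puromycin 10 μM positive, DMSO 0.5% negative; run in parallel with 48 h PbLuc assay at 37 °C, 5% CO2; viability by CellTiter-Glo luminescence, normalized to controls.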

Structure (SMILES) | cytotoxicity at 10 µM [%]
COc1ccc(CC(C)Nc2cccc(F)c2)cc1 (stereo unspecified) | 5.82
O=c1c2ccccc2nc2n1C(CSc1ccc(F)cc1)CN2 (stereo unspecified) | 11.2
CNCc1cn(C[C@H]2CC3CCN2C[C@@H]3C(=O)Nc2ccccc2)nn1 (stereo partly specified) | -0.288
COCCNc1c(-c2ccc(C)cc2)c(=O)c1=O | -5.15
CCC(CC)NC(=O)c1cccnc1N1CCCC1c1ccccn1 (stereo unspecified) | 10.3
CC(=O)N1N=C(c2cccs2)OC1C(=O)NCCc1cccc(Cl)c1 (stereo unspecified) | -1.66
O=C1CN(C(=O)c2cccc(C(F)(F)F)c2)CC(O)CN1CC1CC1 (stereo unspecified) | -4.65
O=C1CC(c2ccc(O)cc2)c2c(c(C(=O)O)cn2-c2ccccc2)N1 (stereo unspecified) | -4.99
CC(C)CNC(=O)c1cn(C)c(=O)c2ccccc12 | 1.28
O=C(Cc1noc(C(=O)NCCO)n1)Nc1cccc(C(F)(F)F)c1 | 8.9
Cn1ccc2ccc(C(=O)N3CCN(C(=O)OC(C)(C)C)CC3)cc21 | 18.1
Cc1ccsc1C(O)CNC(=O)Cc1ccc(S(=O)(=O)C(C)C)cc1 (stereo unspecified) | -1.21
CCCC(=O)N1CCC2(CC1)CN(Cc1cccc(C)n1)C(=O)CO2 | -5.05
Cc1nc(CN2CCC3(CCN(Cc4cnn(C)c4)C3)C2=O)cs1 (stereo unspecified) | 6.81
COCCn1c2c(ccc1=O)CCN(Cc1ccoc1)CC2 | -134
Cc1ccc(N2CC3(CCN(C(=O)c4ccoc4)C3)C2)nn1 | -11.6
Cc1cnc(C(=O)N2CCc3ncnc(C)c3CC2)cn1 | -6.51
CNC(=O)[C@@]12CCCN(c3ncccn3)[C@@H]1CN(C(=O)NC(C)C)C2 | 0.614
Cc1nc(N2CCN(c3ccccc3)CC2)c2c(n1)c(C)nn2C | 7.8

Structure (SMILES) | cytotoxicity at 10 µM [%]
Cc1nc(N2CCCCC2)ncc1-c1cc(O)nc(N2CCCCC2)n1 | 11.8
Cc1nc(NC2CCN(S(=O)(=O)c3ccccc3)CC2)[nH]c(=O)c1C | -3.45
CCOc1cc([C@@H]2N[C@H](c3nccs3)Cc3ccsc32)ccc1OC | 7.94
O=C(C1CCCCC1)N1CCCC([C@@H]2C[C@H](C(F)F)n3ncnc3N2)C1 (stereo partly specified) | 1.4
Cc1ccnc(C2CN(c3ncccn3)C2)n1 | 2.55
Cc1c(-c2cc(C(=O)N3CCc4ncc(Cl)cc4C3)on2)cnn1C | -3.07
CC1CCCN(CC(=O)N2CCC(c3ncc4c(n3)CCNC4)CC2)C1 (stereo unspecified) | 7.62
CC(C)(C)NC(=O)CNc1ccc(Br)cn1 | -2.81
O=S(=O)(CCO)CCc1ccccc1Cl | 7.21
CCC(O)(CNCc1cc[nH]n1)c1ccc(Br)cc1 (stereo unspecified) | 2.69
CN1N=C(c2nc(Cc3cccc(Br)c3)no2)CCC1=O | -6.09
CC(C)CC(NC(=O)CN(C)c1cnccn1)c1cccs1 (stereo unspecified) | 2.84
CC(C)Cc1noc(CN2CCC(C(=O)NCC3CCCO3)CC2)n1 (stereo unspecified) | 3.13
Cc1occc1CNc1ncccc1S(N)(=O)=O | -149
CCc1cnccc1C(=O)Nc1ccc(C(N)=O)nc1 | 5.44
COc1ccc(C)nc1NC(=O)CCc1c(C)nn(C)c1C | 0.918
Cc1cc(N2CCCCC2)c(C#N)c(C)n1 | -6.16
Cc1csc(-c2cccc(NC(=O)NCC(C)(C)C(N)=O)c2)n1 | -4.25
COC(=O)C1CN(Cc2nc(-c3ccccc3)cs2)C[C@@H](C)O1 (stereo partly specified) | -0.227

Structure (SMILES) | cytotoxicity at 10 µM [%]
CCN1CCCC1CNC(=O)CCc1cccs1 (stereo unspecified) | -9.09
CNC(=O)C(NC(=O)c1c(C)noc1C)c1ccc(F)c(F)c1 (stereo unspecified) | -18.3
O=C(NCCCn1cccn1)N1CCCC1c1cccs1 (stereo unspecified) | -2.39
Cc1cc(C)cc(CNCCS(=O)(=O)N2CCOCC2)c1 | 1.05
CC(CNC(=O)c1ccc(Cl)cc1F)N1CCN(C)CC1 (stereo unspecified) | -8.56
CCc1ncc2c(n1)CN(Cc1cnc(C)cn1)CC2 | -7.51
CCCN1CCCN(c2ncccc2C(=O)N2CCCCC2)CC1 | 0.503
NC(=O)C1CCN(CCc2ccc(NCc3cccnc3)cc2)CC1 | 8.02
CC(C)c1cccc(CSc2nnc(Cn3cncn3)o2)n1 | 13
COc1cccc(CCCn2cnnc2[S+](C)[O-])c1 (stereo unspecified) | -12.7
CC(C)c1nc(CNC2CCN(S(C)(=O)=O)CC2)cs1 | -1.53
CNC(=O)C(NC(=O)c1nccn2ccnc12)c1ccc(F)c(F)c1 (stereo unspecified) | -12.6
Cc1[nH]ccc1C(=O)Nc1cccc(CN2CCC(CO)CC2)c1 | -9.37
Cc1nc(COC[C@@H]2CC[C@H]3[C@H](CCN3S(C)(=O)=O)O2)cs1 | 5.22
Cc1cc(CN2CC[C@H]3C[C@H](c4nccs4)O[C@@H]3C2)no1 | 3.22
COCc1nc(CNC2CCCC(C)(C)C2)no1 (stereo unspecified) | 2.55
C[C@@H]1CN(c2ccc(Cl)cn2)C[C@@]1(O)C1CC1 | -2.81
Cn1c(Cn2ccnc2)nnc1C1CCCN(c2ncccn2)C1 (stereo unspecified) | -6.33
